In series [1] the test system is PC-3. Description: Induction of apoptosis in human PC3 cells assessed as necrotic cells at 1.25 uM after 72 hrs by Annexin V-APC/7-AAD or propidium iodide staining-based flow cytometric analysis (reference value: 2.43%). It is filed as functional. On the technique in general: In flow cytometry, cells or beads pass a laser one at a time.
In series [2] the test system is PC-3. Put plainly: Cell cycle arrest in human PC3 cells assessed as accumulation at S phase at 0.31 uM after 72 hrs by propidium iodide staining-based flow cytometric analysis (reference value: 36.46%). It is filed as functional. The essentials: (§1)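 Concentrations used were 0, 0.3, 0.6 and 1.2 μM in HepG2 and 0, 0.16, 0.31 and 1.25 μM in PC-3, with untreated cells as control, for 72 h. Cells were trypsinized, washed in PBS, fixed in cold ethanol at 4 °C overnight, then incubated 30 min in PBS containing RNase A and propidium iodide. DNA content was read by flow cytometry to give phase distribution.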

Series [3] has as its system PC-3. Description: Cell cycle arrest in human PC3 cells assessed as accumulation at S phase at 1.25 uM after 72 hrs by propidium iodide staining-based flow cytometric analysis (reference value: 36.46%). It is filed as functional. The method in brief:
as §1

In series [4] the test system is PC-3. Put plainly: Cell cycle arrest in human PC3 cells assessed as accumulation at G1 phase at 0.31 uM after 72 hrs by propidium iodide staining-based flow cytometric analysis (reference value: 53.36%). It is filed as functional. The method in brief: as §1
Series [5] is described as follows: Induction of apoptosis in human LO2 cells assessed as viable cells at 1.25 uM after 72 hrs by Annexin V-FITC/7-AAD or propidium iodide staining-based flow cytometric analysis (reference value: 94.26%). It is filed as cell-based, L02. Conditions: read-out: Activity.
Series [6] has as its system L02. Put plainly: Induction of apoptosis in human LO2 cells assessed as necrotic cells at 1.25 uM after 72 hrs by Annexin V-FITC/7-AAD or propidium iodide staining-based flow cytometric analysis (reference value: 1.99%). It is filed as cell-based. Conditions: l02, 72 h.
The subject of series [7] is PC-3. Description: Induction of apoptosis in human PC3 cells assessed as necrotic cells at 0.16 uM after 72 hrs by Annexin V-APC/7-AAD or propidium iodide staining-based flow cytometric analysis (reference value: 2.43%). The series is classed as functional.
Series [8] deals with PC-3. Put plainly: Induction of apoptosis in human PC3 cells assessed as late apoptotic cells at 1.25 uM after 72 hrs by Annexin V-APC/7-AAD or propidium iodide staining-based flow cytometric analysis (reference value: 4.74%). The series is classed as functional.
Series [9] deals with PC-3. Put plainly: Induction of apoptosis in human PC3 cells assessed as early apoptotic cells at 1.25 uM after 72 hrs by Annexin V-APC/7-AAD or propidium iodide staining-based flow cytometric analysis (reference value: 4.09%). The series is classed as functional.
In series [10] the test system is PC-3. Put plainly: Induction of apoptosis in human PC3 cells assessed as late apoptotic cells at 0.31 uM after 72 hrs by Annexin V-APC/7-AAD or propidium iodide staining-based flow cytometric analysis (reference value: 4.74%). The series is classed as functional.
Series [11] deals with L02. Description: Induction of apoptosis in human LO2 cells assessed as necrotic cells at 50 uM after 72 hrs by Annexin V-FITC/7-AAD or propidium iodide staining-based flow cytometric analysis (reference value: 1.99%). It is filed as cell-based. Conditions: l02, 72 h.
The subject of series [12] is HepG2. Description: Induction of apoptosis in human HepG2 cells assessed as reduction in mitochondrial membrane potential at 0.6 uM after 48 hrs by JC-1 staining-based flow cytometric analysis (reference value: 1.6%). It is filed as functional. More on the design: scale not given: the % may be the effect or the level left. The method in brief:
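HepG2 cells cultured overnight, then incubated in triplicate with 0, 0.3, 0.6 or 1.2 μM, or vehicle, for 48 h. Stained with the cationic dye JC-1. Flow cytometry gave the percentage of cells with healthy versus collapsed mitochondrial membrane potential.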

The subject of series [13] is HepG2. Put plainly: Induction of apoptosis in human HepG2 cells assessed as necrotic cells at 0.3 uM after 72 hrs by Annexin V-APC/7-AAD or propidium iodide staining-based flow cytometric analysis (reference value: 1.87%). The series is classed as functional.
The test system of series [14] is HepG2. Put plainly: Induction of apoptosis in human HepG2 cells assessed as early apoptotic cells at 1.2 uM after 72 hrs by Annexin V-APC/7-AAD or propidium iodide staining-based flow cytometric analysis (reference value: 1.87%). It is filed as functional.
For series [15], the system named is HepG2. Description: Cell cycle arrest in human HepG2 cells assessed as accumulation at G2/M phase at 0.3 uM after 72 hrs by propidium iodide staining-based flow cytometric analysis (reference value: 21.4%). It is filed as functional. The essentials: as §1
In series [16] the test system is HepG2. Put plainly: Induction of apoptosis in human HepG2 cells assessed as viable cells at 1.2 uM after 72 hrs by Annexin V-APC/7-AAD or propidium iodide staining-based flow cytometric analysis (reference value: 90.08%). It is filed as functional. Conditions: HepG2, 72 h, read-out: Activity.
In series [17] the test system is HepG2. Description: Cell cycle arrest in human HepG2 cells assessed as accumulation at G1 phase at 0.3 uM after 72 hrs by propidium iodide staining-based flow cytometric analysis (reference value: 34%). The series is classed as functional. The method in brief: as §1
Series [18] has as its system HepG2. Put plainly: Induction of apoptosis in human HepG2 cells assessed as reduction in Hsp27 expression levels at 2 uM after 24 hrs by membrane-based sandwich immunoassay. It is filed as functional, cell-based. The essentials: (§2)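 HepG2 cells treated at 2 μM for 24 h; protein extracts prepared per the kit protocol. Relative levels of 35 apoptosis-related proteins measured with a human apoptosis antibody array.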

Series [19] has as its system HepG2. Description: Induction of apoptosis in human HepG2 cells assessed as early apoptotic cells at 0.3 uM after 72 hrs by Annexin V-APC/7-AAD or propidium iodide staining-based flow cytometric analysis (reference value: 1.87%). The series is classed as functional.
In series [20] the test system is HepG2. Description: Induction of apoptosis in human HepG2 cells assessed as reduction in Hsp60 expression levels at 2 uM after 24 hrs by membrane-based sandwich immunoassay. It is filed as functional, cell-based. The method in brief:
as §2

The test system of series [21] is HepG2. Description: Cell cycle arrest in human HepG2 cells assessed as accumulation at S phase at 0.6 uM after 72 hrs by propidium iodide staining-based flow cytometric analysis (reference value: 44.6%). The series is classed as functional. The essentials:
as §1

The source made the active and inactive calls. No cut-off for these calls is given here.

In the case of `COc1ccc(-c2cc(=O)c3c(O)c(OC)c(O[C@@H]4O[C@H](C(=O)NCCOc5no[n+]([O-])c5S(=O)(=O)c5ccccc5)[C@@H](O)[C@H](O)[C@H]4O)cc3o2)cc1`, the Activity in the series on PC-3 [1] is listed as 5.21%; with PC-3 [2], 43.3%; with PC-3 [3], 50.41%; with PC-3 [4] it was 43.22%; with L02 [6], 1.32%; with PC-3 [7] it was 4.42%. For the same compound, the Activity was 43.54% in the series with PC-3 [8], 14.91% in the series on PC-3 [9] and 22.46% with PC-3 [10]. Besides, in series [5], the viability at 72 h, 1.25 µM came to 78.4%.

For `O=C(NCCCOc1no[n+]([O-])c1S(=O)(=O)c1ccccc1)[C@H]1O[C@@H](Oc2cc3oc(-c4ccc(OCc5ccccc5)cc4)cc(=O)c3c(O)c2OCc2ccccc2)[C@H](O)[C@@H](O)[C@@H]1O`, the Activity in the series with L02 [11] came out at 2.27%; in the series on HepG2 [12], 31.12%; in the series with HepG2 [13], 3.85%; in the series with HepG2 [14], 13.46%; with HepG2 [15] it was 20.73%; with HepG2 [17] it was 32.13%. The figures for the Activity in the series with HepG2 [19] and with HepG2 [21] were 3.04% and 50.45%, respectively. Moreover, the viability at 1.2 µM with HepG2 [16] came out at 41.8%. Further, the result with HepG2 [18] and in the series with HepG2 [20] was Active.

For the origin of these results see ChEMBL document CHEMBL4052629, “Scutellarin derivatives as apoptosis inducers: Design, synthesis and biological evaluation” (Eur J Med Chem, 2017).
